From ChEMBL document CHEMBL4043304, “Synthesis and Evaluation of Hydrogen Peroxide Sensitive Prodrugs of Methotrexate and Aminopterin for the Treatment of Rheumatoid Arthritis” (J Med Chem, 2018)
≈ marks a conversion by molar mass, not a printed value. Each block holds one compound with its values, some of them ahead of it. Calls of active or inactive are those of the source. No cut-off for these calls is given here.

Tests used:
[1] = Prodrug activation in DMSO/PBS mixture assessed as formation of (S)-dimethyl 2-(4-((2,4-diaminopteridin-6-yl)methylamino)benzamido)pentanedioate at 50 uM measured within 2 hrs in presence of 0.5 mM H2O2 by RP-UPLC-MS method
Procedure, shortened: (§1)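 50 µM prodrug in 30% DMSO/PBS pH 7.4 at 37 °C with diclofenac internal standard. Started with H2O2 at 0.5 mM final. Sampled 5 min to 4 h (some compounds to 48 h). RP-UPLC-UV at 306 nm. No-H2O2 control run in parallel. Triplicate.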

[2] = Prodrug activation in DMSO/PBS mixture assessed as formation of aminopterin at 50 uM measured within 2 hrs in presence of 0.5 mM H2O2 by RP-UPLC-MS method; procedure, shortened: as §1
[3] = Kinetic solubility of the compound in DMSO/PBS mixture after 20 hrs by RP-UPLC-UV method; type: physicochemical; conditions: read-out: Kinetic_solubility
Procedure, shortened: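 100 µM compound in 1% DMSO/PBS pH 7.4, shaken 20 h at 37 °C. Centrifuged to remove insoluble material; supernatant quantified by RP-UPLC-UV at 306 nm. Triplicate.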

[4] = Prodrug activation in DMSO/PBS mixture assessed as formation of (S)-dimethyl 2-(4-((2,4-diaminopteridin-6-yl)methylamino)benzamido)pentanedioate at 50 uM after 2 hrs in presence of 0.5 mM H2O2 by RP-UPLC-MS method
[5] = Prodrug activation in DMSO/PBS mixture assessed as formation of (S)-dimethyl 2-(4-(((2,4-diaminopteridin-6-yl)methyl)(4-hydroxybenzyl)amino)benzamido)pentanedioate at 50 uM measured within 2 hrs in presence of 0.5 mM H2O2 by RP-UPLC-MS method; procedure, shortened: as §1
[6] = Prodrug activation in DMSO/PBS mixture assessed as formation of Dimethyl (4-(((2,4-Diaminopteridin-6-yl)methyl)(methyl)amino)-benzoyl)-L-glutamate at 50 uM after <3 hrs in presence of 0.5 mM H2O2 by RP-UPLC-MS method; procedure, shortened: as §1
Mus musculus [7] = experiment: Antiarthritic activity in collagen-induced DBA/1J mouse arthritis model assessed as decrease in incidence of arthritis at 7 mg/kg, ip administered daily for 2 weeks starting on day 27 post first immunization measured thrice per week during compound dosing relative to control; type: functional, organism-based
Procedure, shortened: (§2)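 Male DBA/1J mice (8–9 wk, n = 8/group). Arthritis induced by intradermal tail-base immunization with 100 µg chicken type-II collagen in CFA on day −1, with a 50 µg boost on day 21. Daily i.p. dosing in 2% DMSO/PBS for 14 days from day 27. Blinded scoring three times weekly, 0–15 per limb (max 60). Vehicle group as control. Mann-Whitney test.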

NCI-H460 = experiment: Cytotoxicity against human NCI-H460 cells assessed as decrease in cell viability after 48 hrs by MTS assay; type: functional, cell-based
Procedure, shortened: (§3)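 MCF-7 (DMEM) or NCI-H460 (RPMI), 10% FBS, seeded at 10^4 or 7×10^3 cells/well respectively and attached for 24 h. Exposed to serial compound concentrations for 48 h, then MTS read at 490 nm. DMSO ≤0.4% matched controls. Triplicate. IC50 by non-linear regression.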

Mus musculus [8] = experiment: Antiarthritic activity in collagen-induced DBA/1J mouse arthritis model assessed as reduction of macroscopic score at 7 mg/kg, ip administered daily for 2 weeks starting on day 27 post first immunization measured thrice per week during compound dosing relative to control; type: functional, organism-based; procedure, shortened: as §2
Mus musculus [9] = experiment: Toxicity in collagen-induced DBA/1J mouse arthritis model assessed as decrease in body weight at 7 mg/kg, ip administered daily for 2 weeks starting on day 27 post first immunization measured thrice per week during compound dosing; type: organism-based; conditions: in vivo, 336 h
Procedure, shortened: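 CIA in male DBA/1J mice (8–9 wk, n = 8/group) from chicken type-II collagen/CFA immunization (day −1, boost day 21). Daily i.p. dosing in 2% DMSO/PBS for 14 days starting day 27. Body weight recorded three times weekly as a general-health indicator, compared with vehicle. Data are mean ± SEM.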

MCF7 = experiment: Cytotoxicity against human MCF7 cells assessed as decrease in cell viability after 48 hrs by MTS assay; type: functional, cell-based; procedure, shortened: as §3

solubility kinetic at 20 h [3]: 4.1 µM (≈ 2.47 µg/mL)
SMILES: COC(=O)CC[C@H](NC(=O)c1ccc(N(Cc2ccc(B(O)O)cc2)Cc2cnc3nc(N)nc(N)c3n2)cc1)C(=O)OC
Drug metabolism [1]: Metabolite not detected
Drug metabolism [2]: Metabolite not detected
Drug metabolism [4]: Metabolite detected
Drug metabolism [5]: Metabolite detected

solubility kinetic at 20 h [3]: 3 µM (≈ 1.98 µg/mL)
SMILES: COC(=O)CC[C@H](NC(=O)c1ccc(N(C)Cc2cnc3nc(N)nc(NC(=O)OCc4ccc(B(O)O)cc4)c3n2)cc1)C(=O)OC
Drug metabolism [6]: > 95%

solubility kinetic at 20 h [3]: 2140 µM (≈ 971 µg/mL)
SMILES: CN(Cc1cnc2nc(N)nc(N)c2n1)c1ccc(C(=O)N[C@@H](CCC(=O)O)C(=O)O)cc1 [METHOTREXATE]
Activity (Mus musculus [7]): Active
Activity (NCI-H460): Active
Activity (Mus musculus [8]): Active
Activity (Mus musculus [9]): Toxic
Activity (MCF7): Active

SMILES: COC(=O)CC[C@H](NC(=O)c1ccc(N(C)Cc2cnc3nc(N)nc(NC(=O)OCc4ccc(B(O)O)c(C)c4)c3n2)cc1)C(=O)OC
Drug metabolism [6]: > 95%
